According to ChEMBL document CHEMBL2163294, “2-(N-Benzyl-N-phenylsulfonamido)alkyl amide derivatives as γ-secretase inhibitors” (Bioorg Med Chem Lett, 2012):

How the values were obtained:
[1] = Inhibition of gamma-secretase-mediated amyloid beta42 production by GS H4-8 SW1-42 assay
[2] = Plasma concentration in Tg2576 mouse at 200 umol/kg, po measured at 180 mins; format: ADME, organism-based
Outline: (§1)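 Transgenic mice received a single 200 µmol/kg dose. […] Test-compound concentrations in brain and plasma (nM) were measured at the same time point.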

[3] = test system: Mus musculus; assay: Antialzheimer activity in Tg2576 mouse assessed as reduction in brain amyloid-beta40 level at 200 umol/kg, po measured at 180 mins; format: functional; settings: 3 h; outline: as §1
[4] = Drug uptake in Tg2576 mouse brain at 200 umol/kg, po measured at 180 mins; format: ADME, organism-based; settings: read-out: Drug uptake; outline: as §1
[5] = test system: Liver; assay: Metabolic stability in mouse liver microsomes; format: ADME, Microsome
[6] = test system: Mus musculus; assay: Antialzheimer activity in Tg2576 mouse assessed as reduction in plasma amyloid-beta40 level at 200 umol/kg, po measured at 180 mins; format: functional; settings: 3 h; outline: as §1
[7] = test system: Liver microsomes; assay: Metabolic stability in human liver microsomes; format: ADME, Microsome
[8] = molecular target: Gamma-secretase; assay: Inhibition of human gamma-secretase expressed in IMR32 cell membranes using MBPC-125 Swedish as substrate assessed as inhibition of amyloid beta40 production after 2 hrs by ELISA; settings: imr-32

Row | SMILES | IC50 ([1]; read-out: IC50) | other results
1 | COc1ccc(CN([C@H](CC(C)C)C(N)=O)S(=O)(=O)c2ccc(C(F)(F)F)cc2)cc1F | 0.27 nM | –
2 | CSCC[C@H](C(N)=O)N(Cc1ccc(C#N)cc1)S(=O)(=O)c1ccc(Cl)cc1 | 19 nM | –
3 | COc1ccc(CN([C@H](CC(C)C)C(=O)N(C)OC)S(=O)(=O)c2ccc(Cl)cc2)cc1 | 160 nM | –
4 | CC(C)C[C@H](C(N)=O)N(Cc1ccc(CCl)cc1)S(=O)(=O)c1ccc(Cl)cc1 | 0.35 nM | –
5 | NC(=O)[C@@H](CC1CC1)N(Cc1ccc(C(F)(F)F)cc1)S(=O)(=O)c1ccc(Cl)cc1 | 0.68 nM | concentration at 3 h [2]: 3.6 µM; inhibition in vivo at 200 µmol/kg [3]: 78%; concentration at 3 h [4]: 6.3 µM; Stability [5]: 0.27 nmol/min/mg; inhibition in vivo at 200 µmol/kg [6]: 65%; Stability [7]: 0.23 nmol/min/mg
6 | COc1ccc(CN(C(=O)Nc2ccccc2)[C@H](CC(C)C)C(N)=O)cc1F | 1100 nM | –
7 | CC[C@H](C(N)=O)N(Cc1ccc(C#N)cc1)S(=O)(=O)c1ccc(Cl)cc1 | 4.4 nM | –
8 | CC(C)C[C@H](C(N)=O)N(Cc1cc(F)cc(F)c1)S(=O)(=O)c1ccc(Cl)cc1 | 0.62 nM | –
9 | CC(C)C[C@H](C(N)=O)N(CC1CCCCC1)S(=O)(=O)c1ccc(Cl)cc1 | 0.79 nM | –
10 | CC(C)C[C@H](C(N)=O)N(Cc1ccc(C(F)(F)F)cc1)S(=O)(=O)c1ccc(Cl)cc1 | 0.39 nM | –
11 | CC(C)C[C@H](C(N)=O)N(Cc1ccccc1)S(=O)(=O)c1ccc(Cl)cc1 | 0.35 nM | –
12 | CC(C)C[C@H](C(N)=O)N(CCSC(C)(C)C)S(=O)(=O)c1ccc(Cl)cc1 | 4.2 nM | –
13 | COc1ccc(CN([C@H](CC(C)C)C(N)=O)S(=O)(=O)c2ccc(F)cc2)cc1F | 0.26 nM | –
14 | CC(C)C[C@H](C(N)=O)N(Cc1ccc(C(C)(C)C)cc1)S(=O)(=O)c1ccc(Cl)cc1 | 0.39 nM | –
15 | CC(C)C[C@H](C(N)=O)N(Cc1ccc(N(C)C)cc1)S(=O)(=O)c1ccc(Cl)cc1 | 0.27 nM | –
16 | COc1ccc(CN([C@H](CC(C)C)C(=O)N(C)C)S(=O)(=O)c2ccc(Cl)cc2)cc1 | 1100 nM | –

Row | SMILES | IC50 ([1]; read-out: IC50) | other results
17 | CC(C)C[C@H](C(N)=O)N(CCCCCCN1CCOCC1)S(=O)(=O)c1ccc(Cl)cc1 | 3.5 nM | –
18 | CC(C)C[C@H](C(N)=O)N(CCCc1ccccc1)S(=O)(=O)c1ccc(Cl)cc1 | 0.41 nM | –
19 | COc1ccc(CN([C@@H](C(N)=O)C(C)C)S(=O)(=O)c2ccc(Cl)cc2)cc1F | 1.4 nM | –
20 | CC(C)C[C@H](C(N)=O)N(CC1CCN(Cc2ccccc2)CC1)S(=O)(=O)c1ccc(Cl)cc1 | 17 nM | –
21 | CCN([C@H](CC(C)C)C(N)=O)S(=O)(=O)c1ccc(Cl)cc1 | 2.3 nM | –
22 | N#Cc1ccc(CN([C@H](CC2CC2)C(N)=O)S(=O)(=O)c2ccc(Cl)cc2)cc1 | 0.94 nM | concentration at 3 h [2]: 8.6 µM; inhibition in vivo at 200 µmol/kg [3]: 75%; concentration at 3 h [4]: 2.8 µM; Stability [5]: 0.17 nmol/min/mg; inhibition in vivo at 200 µmol/kg [6]: 81%; Stability [7]: 0.16 nmol/min/mg
23 | C=CC[C@H](C(N)=O)N(Cc1ccc(OC)c(F)c1)S(=O)(=O)c1ccc(Cl)cc1 | 0.35 nM | –
24 | CCC[C@H](C(N)=O)N(Cc1ccc(OC)c(F)c1)S(=O)(=O)c1ccc(Cl)cc1 | 0.52 nM | concentration at 3 h [2]: 0.84 µM; inhibition in vivo at 200 µmol/kg [3]: 72%; concentration at 3 h [4]: 0.38 µM; Stability [5]: 0.3 nmol/min/mg; inhibition in vivo at 200 µmol/kg [6]: 41%; Stability [7]: 0.3 nmol/min/mg
25 | CC(C)C[C@H](C(N)=O)N(Cc1ccc(C#N)cc1)S(=O)(=O)c1ccc(F)cc1 | 2.7 nM | –
26 | CC(C)C[C@H](C(N)=O)N(Cc1ccc(F)cc1)S(=O)(=O)c1ccc(Cl)cc1 | 0.43 nM | –
27 | COc1ccc(CN([C@H](CC(C)C)C(N)=O)S(=O)(=O)c2cccc(Cl)c2)cc1F | 7 nM | –
28 | COc1ccc(CN(C(=O)c2ccc(Cl)cc2)[C@H](CC(C)C)C(N)=O)cc1F | – | IC50 [1]: Not Active
29 | COc1ccc(CN([C@H](CC(C)C)c2nc(C)no2)S(=O)(=O)c2ccc(Cl)cc2)cc1 | 2200 nM | –
30 | CC(C)C[C@H](C(=O)NN)N(Cc1ccc(C(F)(F)F)cc1)S(=O)(=O)c1ccc(Cl)cc1 | 110 nM | –
31 | COc1ccc(CN([C@H](CC(C)C)C(N)=O)S(=O)(=O)c2ccc(Cl)cc2)cc1 | – | IC50 [8]: 0.19 nM
